Test results published in PMC7116464 (Biochemical pharmacology, 2019).

Experiments:
[1] = system: Leishmania tarentolae promastigotes (LtP); test: Viability assay of LtP; type: cell-based; settings: calculated from IC50, J774/IC50, LtP
[2] = system: J774 macrophages; test: Viability assay of J774 cells; type: cell-based, murine; settings: Mus musculus, J774, read-out: IC50 J774
Summary of the method: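 J774A.1 macrophages seeded at 1 × 10^5/mL in DMEM/10% FCS and allowed to attach for 24 h (37 °C, 5% CO2). Wells washed with PBS and refilled with medium. Compounds added from 25 or 200 µM in five 1:5 serial dilutions, triplicate. After 24 h, 20 µM resazurin (final) added for 4 h; fluorescence read at ex 560/em 590 nm.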

[3] = system: Leishmania tarentolae promastigotes (LtP); type: cell-based; settings: for IC50: Leishmania tarentolae, read-out: IC50 in the absence of additional inhibitors; for influence on the antileishmanial action (IC50) of Asc and Art: PIH 100 µM, SnMP 50 µM, CrMP 50 µM, NAC 2 mM, LtP in YEM/PBS with 6 µM hemin
[4] = system: HO-like activity in LtP homogenates; test: Heme oxygenase-like activity; type: biochemical, Leishmania tarentolae
[5] = system: labile iron pool (LIP) in LtP; test: Low temperature EPR spectroscopy of the labile iron pool in LtP; type: cell-based, Leishmania tarentolae; settings: 1 mM EP, 1 h at 26 °C, EPR at 77 K
[6] = system: splenic parasite burden; settings: Art orally 25 mg/kg body weight vs SAG 20 mg/kg body weight; cited from earlier work
[7] = system: hemin degradation in LtP homogenates and SGF/MCF fractions; test: Hemin degradation in LtP homogenates and SGF/MCF subfractions by HPLC; type: biochemical, Leishmania tarentolae; settings: 40 µM ZnPP, 7 µM hemin, 0, 2 or 4 h at 26 °C
Summary of the method: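 LtP homogenates from hypo-osmotic lysis and freeze–thaw (37 mg protein/mL), or pooled SGF/MCF pellets from differential centrifugation (3.7 mg protein/mL). Samples diluted in phosphate buffer pH 7.4 with 7 µM hemin plus 1.1 mM NADPH or 40 µM ZnPP; 0, 2 or 4 h at 26 °C. Hemin followed by HPLC-UV, normalised to 0 h; mean ± SD, n = 3.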

[8] = system: Leishmania tarentolae promastigotes (LtP); test: Metal; type: cell-based; settings: 0 - 3 days; for iron content in LtP: 10 µM SnMP or 1 µM ZnPP, ICP-OES
Summary of the method: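 Promastigotes (3.6 × 10^7/mL at day 0, OD600 0.3) grown in medium alone, with 10 µM SnMP or with 1 µM ZnPP for 0–3 days at 27 °C. After acid digestion (final 2 h at 75 °C), Fe measured by ICP-OES against 0.01–10 ppm standards. Sn measured by ICP-MS (120Sn, 0.1–100 ppb standards, isotope-corrected) after further 3-fold dilution. Results given as amol/cell.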

[9] = SnMP or CrMP 38 µM, 77 µM, hemin 6.67 µM, NADPH 1 mM, RLS, 27 °C, 30 min

Compound	IC50, J774/IC50, LtP (selectivity index) [1]	IC50 [2] [µM]	influence on the antileishmanial action (IC50) of Asc and Art [3]	also measured
C[C@H]1[C@H](OC(=O)CCC(=O)O)O[C@@H]2O[C@@]3(C)CC[C@H]4[C@H](C)CC[C@@H]1[C@@]24OO3 [Arsu, artesunate]	9	16.9 ± 5.2		
C[C@@H]1CC[C@H]2[C@@H](C)C(=O)O[C@@H]3O[C@@]4(C)CC[C@@H]1[C@]32OO4 [Art, artemisinin]		192 ± 41.1		IC50 [3]: 2.96 ± 0.71 µM; HO-like activity (bilirubin formation) ([4]; Art 500 µM in the presence of catalase 2520 U/mL): inhibited the HO-like activity in LtP homogenates; influence on the redox state of the LIP (apparent Fe3+) [5]: influences the redox state of the LIP in LtP to a much lesser extent than Asc; splenic parasite burden [6]: reduce the splenic parasite burden slightly more than sodium antimony gluconate (SAG)
CC(C)C12C=CC(C)(CC1)OO2 (centres unmarked) [Asc, Ascaridole]	7	202 ± 38.2		IC50 [3]: 28.3 ± 6.7 µM
C[C@H]1[C@@H](O)O[C@@H]2O[C@@]3(C)CC[C@H]4[C@H](C)CC[C@@H]1[C@@]24OO3 [DHA, dihydroartemisinin]	20	14.8 ± 6.49		
C[C@@H]1CC[C@H]2[C@@H](C)C(=O)O[C@@H]3O[C@@]4(C)CC[C@@H]1[C@]32O4 [DeoxyArt, deoxyartemisinin]	1	> 200		
CC(=O)N[C@@H](CS)C(=O)O [NAC, N-acetylcysteine]			inhibited the action of Asc and even stronger that of Art	
Cc1ncc(CO)c(/C=N/NC(=O)c2ccncc2)c1O [PIH, Pyridoxal isonicotinoyl hydrazone]			non-selectively inhibited the action of both Asc and Art in a similar fashion	
N=C(N)c1ccc(OCCCCCOc2ccc(C(=N)N)cc2)cc1 [Pen, pentamidine isethionate]	15	12.3 ± 3.96		
C=CC1=C(C)c2cc3[n-]c(cc4nc(cc5[n-]c(cc1n2)c(C)c5C=C)C(C)=C4CCC(=O)O)c(CCC(=O)O)c3C.[Zn+2] [ZnPP, zinc protoporphyrin]				hemin degradation [7]: strongly inhibited; iron content in LtP [8]: small decline but no total inhibition of iron import into LtP
Tin mesoporphyrin [SnMP]			inhibited the antileishmanial activity of Art stronger than that of Asc	HO-like activity (bilirubin formation) [4, 9]: inhibit this HO-like activity; iron content in LtP [8]: almost identical over several days; Sn accumulation in LtP ([8]; 10 µM SnMP, ICP-MS): taken up into LtP
chromium mesoporphyrin [CrMP]			inhibited the antileishmanial activity of Art stronger than that of Asc	HO-like activity (bilirubin formation) [4, 9]: inhibit this HO-like activity
